For orientation: EC50 means the concentration giving half of the maximal effect. A high value points to a less potent agent.

A value given as a limit tells only on which side of the number the result lay.

For one experiment, the target named is Human immunodeficiency virus type 1 reverse transcriptase (Human immunodeficiency virus 1) (UniProt Q72547). The experiment is described as follows: Antiviral activity against wild type HIV1 reverse transcriptase.
Settings: not given
Molecule `CCc1c(Cc2c(Cl)cccc2Cl)nc(SC/C=C/c2ccc(C#N)cc2)[nH]c1=O` displayed an ID50 of 188 nM.
`CCc1c(Cc2c(F)cccc2F)nc(SCc2ccc([N+](=O)[O-])cc2)[nH]c1=O`: the ID50 turned out to be 70 nM.
`Cc1c(C(C)c2c(F)cccc2F)nc(SC/C=C/c2ccc([N+](=O)[O-])cc2)[nH]c1=O` (configuration not stated) yielded an ID50 of 283 nM.
With `CCc1c(C(C)c2c(F)cccc2F)nc(SC/C=C/c2ccc(OC)cc2)[nH]c1=O` (configuration not stated), the ID50 was determined as 16 nM.
Still for that read-out and setting: the figure for `COc1ccc(/C=C/CSc2nc(C(C)c3c(F)cccc3F)c(C)c(=O)[nH]2)cc1` (configuration not stated) is 292 nM.
As to `Cc1c(C(C)c2c(F)cccc2F)nc(SCc2ccc(C#N)cc2)[nH]c1=O` (configuration not stated), the ID50 amounted to 10 nM.
The molecule `Cc1c(C(C)c2c(Cl)cccc2Cl)nc(SC/C=C/c2ccc([N+](=O)[O-])cc2)[nH]c1=O` (configuration not stated) gave an ID50 of 102 nM.
`COc1ccc(/C=C/CSc2nc(Cc3c(Cl)cccc3Cl)c(C)c(=O)[nH]2)cc1` had an ID50 of 7 nM.
Same read-out and setting: the value for `Cc1c(C(C)c2c(Cl)cccc2Cl)nc(SCc2ccc(C#N)cc2)[nH]c1=O` (configuration not stated) was 20 nM; that for `COc1ccc(CSc2nc(C(C)c3c(Cl)cccc3Cl)c(C)c(=O)[nH]2)cc1` (configuration not stated) was 770 nM; that for `COc1ccc(C#CCSc2nc(Cc3c(Cl)cccc3Cl)c(C)c(=O)[nH]2)cc1` was 10 nM.

In another experiment the test system is Human immunodeficiency virus 1 [K103N]. The experiment is described as follows: Antiviral activity against HIV1 reverse transcriptase K103N mutant.
Settings: not given
In the case of `CCc1c(Cc2c(Cl)cccc2Cl)nc(SC/C=C/c2ccc(C#N)cc2)[nH]c1=O`, the ID50 was greater than 20000 nM.
With `CCc1c(Cc2c(F)cccc2F)nc(SCc2ccc([N+](=O)[O-])cc2)[nH]c1=O`, the ID50 is greater than 20000 nM.
In turn, `Cc1c(C(C)c2c(F)cccc2F)nc(SC/C=C/c2ccc([N+](=O)[O-])cc2)[nH]c1=O` (configuration not stated) gave an ID50 greater than 20000 nM.
The molecule `CCc1c(C(C)c2c(F)cccc2F)nc(SC/C=C/c2ccc(OC)cc2)[nH]c1=O` (configuration not stated) showed an ID50 of 400 nM.
With `COc1ccc(/C=C/CSc2nc(C(C)c3c(F)cccc3F)c(C)c(=O)[nH]2)cc1` (configuration not stated), the ID50 came out at 3700 nM.
The same measure, in the same setting: the figure for `Cc1c(C(C)c2c(F)cccc2F)nc(SCc2ccc(C#N)cc2)[nH]c1=O` (configuration not stated) is 700 nM; for `Cc1c(C(C)c2c(Cl)cccc2Cl)nc(SC/C=C/c2ccc([N+](=O)[O-])cc2)[nH]c1=O` (configuration not stated) it is greater than 20000 nM; for `COc1ccc(/C=C/CSc2nc(Cc3c(Cl)cccc3Cl)c(C)c(=O)[nH]2)cc1` it is 9000 nM.
In the case of `Cc1c(C(C)c2c(Cl)cccc2Cl)nc(SCc2ccc(C#N)cc2)[nH]c1=O` (configuration not stated), the ID50 is greater than 20000 nM.
In turn, `COc1ccc(CSc2nc(C(C)c3c(Cl)cccc3Cl)c(C)c(=O)[nH]2)cc1` (configuration not stated) had an ID50 greater than 20000 nM.
Same read-out and setting: the figure for `COc1ccc(C#CCSc2nc(Cc3c(Cl)cccc3Cl)c(C)c(=O)[nH]2)cc1` is greater than 20000 nM.

The test system of the next experiment is Human immunodeficiency virus type 1 reverse transcriptase (Human immunodeficiency virus 1), Q72547 [Y181I]. The experiment is described as follows: Antiviral activity against HIV1 reverse transcriptase Y181I mutant.
Settings: not given
`CCc1c(Cc2c(Cl)cccc2Cl)nc(SC/C=C/c2ccc(C#N)cc2)[nH]c1=O` had an ID50 greater than 20000 nM.
Same read-out and setting: the value for `CCc1c(Cc2c(F)cccc2F)nc(SCc2ccc([N+](=O)[O-])cc2)[nH]c1=O` was greater than 20000 nM.
Consider `Cc1c(C(C)c2c(F)cccc2F)nc(SC/C=C/c2ccc([N+](=O)[O-])cc2)[nH]c1=O` (configuration not stated), for which the ID50 was greater than 20000 nM.
The molecule `CCc1c(C(C)c2c(F)cccc2F)nc(SC/C=C/c2ccc(OC)cc2)[nH]c1=O` (configuration not stated) came in with an ID50 greater than 20000 nM.
`COc1ccc(/C=C/CSc2nc(C(C)c3c(F)cccc3F)c(C)c(=O)[nH]2)cc1` (configuration not stated): the ID50 is greater than 20000 nM.
In the case of `Cc1c(C(C)c2c(F)cccc2F)nc(SCc2ccc(C#N)cc2)[nH]c1=O` (configuration not stated), the ID50 is greater than 20000 nM.
`Cc1c(C(C)c2c(Cl)cccc2Cl)nc(SC/C=C/c2ccc([N+](=O)[O-])cc2)[nH]c1=O` (configuration not stated) returned an ID50 greater than 20000 nM.
Take `COc1ccc(/C=C/CSc2nc(Cc3c(Cl)cccc3Cl)c(C)c(=O)[nH]2)cc1`: the ID50 is greater than 20000 nM.
The molecule `Cc1c(C(C)c2c(Cl)cccc2Cl)nc(SCc2ccc(C#N)cc2)[nH]c1=O` (configuration not stated) registered an ID50 greater than 20000 nM.
In turn, `COc1ccc(CSc2nc(C(C)c3c(Cl)cccc3Cl)c(C)c(=O)[nH]2)cc1` (configuration not stated) showed an ID50 greater than 20000 nM.
In the case of `COc1ccc(C#CCSc2nc(Cc3c(Cl)cccc3Cl)c(C)c(=O)[nH]2)cc1`, the ID50 was greater than 20000 nM.

Another experiment relates to Human immunodeficiency virus 1. In words: Antiviral activity against wild type HIV1 NL4-3 in MT4 cells after 5 days by MTT method. The note with it: Human immunodeficiency virus 1, NL4-3, MT4, 120 h. The class given is functional, organism-based. The gist of the method: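 MT-4 lymphoid cells, infected with HIV-1 or mock-infected (for cytotoxicity), held with a range of drug concentrations; viable cells scored at day 5 post-infection by tetrazolium (MTT) colorimetry.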
(In general: Formazan colour is commonly taken as a measure of viable cells.)
Regarding `CCc1c(Cc2c(Cl)cccc2Cl)nc(SC/C=C/c2ccc(C#N)cc2)[nH]c1=O`, the EC50 came out at 1730 nM.
For `CCc1c(Cc2c(F)cccc2F)nc(SCc2ccc([N+](=O)[O-])cc2)[nH]c1=O`, the EC50 came out at 74 nM. This EC50 lies about 23-fold lower than the previous one.
In turn, `Cc1c(C(C)c2c(F)cccc2F)nc(SC/C=C/c2ccc([N+](=O)[O-])cc2)[nH]c1=O` (configuration not stated) showed an EC50 of 140 nM.
`CCc1c(C(C)c2c(F)cccc2F)nc(SC/C=C/c2ccc(OC)cc2)[nH]c1=O` (configuration not stated): the EC50 turned out to be 0.2 nM.
For `COc1ccc(/C=C/CSc2nc(C(C)c3c(F)cccc3F)c(C)c(=O)[nH]2)cc1` (configuration not stated), the EC50 amounted to 0.2 nM.
In turn, `Cc1c(C(C)c2c(F)cccc2F)nc(SCc2ccc(C#N)cc2)[nH]c1=O` (configuration not stated) came in with an EC50 of 7.8 nM.
As to `Cc1c(C(C)c2c(Cl)cccc2Cl)nc(SC/C=C/c2ccc([N+](=O)[O-])cc2)[nH]c1=O` (configuration not stated), the concentration for a half-maximal effect (EC50) was 480 nM.
The same measure, in the same setting: the figure for `COc1ccc(/C=C/CSc2nc(Cc3c(Cl)cccc3Cl)c(C)c(=O)[nH]2)cc1` is 15 nM.
Turning to `Cc1c(C(C)c2c(Cl)cccc2Cl)nc(SCc2ccc(C#N)cc2)[nH]c1=O` (configuration not stated), the EC50 was 160 nM.
As to `COc1ccc(CSc2nc(C(C)c3c(Cl)cccc3Cl)c(C)c(=O)[nH]2)cc1` (configuration not stated), the EC50 stood at 1.1 nM.
Turning to `COc1ccc(C#CCSc2nc(Cc3c(Cl)cccc3Cl)c(C)c(=O)[nH]2)cc1`, the EC50 was 2470 nM. Against the preceding molecule, the EC50 is about 2200-fold higher.

The next experiment concerns Human immunodeficiency virus 1. The experiment is described as follows: Antiviral activity against HIV1 with reverse transcriptase K103N mutation in MT4 cells after 5 days by MTT method. The class given is functional, organism-based. The note with it: Human immunodeficiency virus 1, MT4, 120 h. The gist of the method: (§1)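 MT-4 cells from the NIH AIDS Reagent Program were infected with mutant HIV-1 (K103N or Y188L, from the MRC Centralised Facility) in the presence of graded drug concentrations. Mock-infected cells were used for cytotoxicity. Viable cells were counted by MTT colorimetry at day 5 post-infection.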
For the molecule `CCc1c(Cc2c(Cl)cccc2Cl)nc(SC/C=C/c2ccc(C#N)cc2)[nH]c1=O`, the EC50 is greater than 54800 nM.
With `CCc1c(Cc2c(F)cccc2F)nc(SCc2ccc([N+](=O)[O-])cc2)[nH]c1=O`, the midpoint of the response, the EC50, lay at 10600 nM.
Take `Cc1c(C(C)c2c(F)cccc2F)nc(SC/C=C/c2ccc([N+](=O)[O-])cc2)[nH]c1=O` (configuration not stated): the EC50 was greater than 11300 nM.
Turning to `CCc1c(C(C)c2c(F)cccc2F)nc(SC/C=C/c2ccc(OC)cc2)[nH]c1=O` (configuration not stated), the EC50 came out at 1020 nM.
`COc1ccc(/C=C/CSc2nc(C(C)c3c(F)cccc3F)c(C)c(=O)[nH]2)cc1` (configuration not stated) came in with an EC50 of 260 nM.
`Cc1c(C(C)c2c(F)cccc2F)nc(SCc2ccc(C#N)cc2)[nH]c1=O` (configuration not stated) came in with an EC50 of 730 nM.
Molecule `Cc1c(C(C)c2c(Cl)cccc2Cl)nc(SC/C=C/c2ccc([N+](=O)[O-])cc2)[nH]c1=O` (configuration not stated) registered a 50% effective concentration (EC50) greater than 41000 nM.
On the same count and under the same terms, the value for `COc1ccc(/C=C/CSc2nc(Cc3c(Cl)cccc3Cl)c(C)c(=O)[nH]2)cc1` was greater than 960 nM; that for `Cc1c(C(C)c2c(Cl)cccc2Cl)nc(SCc2ccc(C#N)cc2)[nH]c1=O` (configuration not stated) was 11600 nM; that for `COc1ccc(CSc2nc(C(C)c3c(Cl)cccc3Cl)c(C)c(=O)[nH]2)cc1` (configuration not stated) was 6720 nM.
The molecule `COc1ccc(C#CCSc2nc(Cc3c(Cl)cccc3Cl)c(C)c(=O)[nH]2)cc1` registered an EC50 greater than 56200 nM.

The test system of a further experiment is Human immunodeficiency virus 1. In words: Antiviral activity against HIV1 with reverse transcriptase Y181C mutation in MT4 cells after 5 days by MTT method. The experiment is classed as functional, organism-based. The note with it: Human immunodeficiency virus 1, MT4, 120 h.
Regarding `CCc1c(Cc2c(F)cccc2F)nc(SCc2ccc([N+](=O)[O-])cc2)[nH]c1=O`, a half-maximal effect (EC50) was put at 2130 nM. In other words, the single-digit micromolar range.
For the molecule `Cc1c(C(C)c2c(F)cccc2F)nc(SC/C=C/c2ccc([N+](=O)[O-])cc2)[nH]c1=O` (configuration not stated), the EC50 was greater than 11300 nM.
Still for that read-out and setting: the value for `CCc1c(C(C)c2c(F)cccc2F)nc(SC/C=C/c2ccc(OC)cc2)[nH]c1=O` (configuration not stated) was 700 nM; that for `COc1ccc(/C=C/CSc2nc(C(C)c3c(F)cccc3F)c(C)c(=O)[nH]2)cc1` (configuration not stated) was 130 nM; that for `Cc1c(C(C)c2c(F)cccc2F)nc(SCc2ccc(C#N)cc2)[nH]c1=O` (configuration not stated) was 1550 nM.
`Cc1c(C(C)c2c(Cl)cccc2Cl)nc(SC/C=C/c2ccc([N+](=O)[O-])cc2)[nH]c1=O` (configuration not stated): the EC50 is greater than 41000 nM.
As for `COc1ccc(/C=C/CSc2nc(Cc3c(Cl)cccc3Cl)c(C)c(=O)[nH]2)cc1`, the EC50 was greater than 960 nM.
Take `COc1ccc(CSc2nc(C(C)c3c(Cl)cccc3Cl)c(C)c(=O)[nH]2)cc1` (configuration not stated): the EC50 was determined as 1730 nM.

The next experiment deals with Human immunodeficiency virus 1. In words: Antiviral activity against HIV1 with reverse transcriptase Y188L mutation in MT4 cells after 5 days by MTT method. The experiment is classed as functional, organism-based. The note with it: Human immunodeficiency virus 1, MT4, 120 h. The gist of the method: as §1
For `CCc1c(Cc2c(Cl)cccc2Cl)nc(SC/C=C/c2ccc(C#N)cc2)[nH]c1=O`, the EC50 was greater than 54800 nM.
Still for that read-out and setting: the figure for `CCc1c(Cc2c(F)cccc2F)nc(SCc2ccc([N+](=O)[O-])cc2)[nH]c1=O` is greater than 60000 nM; for `Cc1c(C(C)c2c(F)cccc2F)nc(SC/C=C/c2ccc([N+](=O)[O-])cc2)[nH]c1=O` (configuration not stated) it is greater than 11300 nM.
In turn, `CCc1c(C(C)c2c(F)cccc2F)nc(SC/C=C/c2ccc(OC)cc2)[nH]c1=O` (configuration not stated) came in with an EC50 of 630 nM. That is a sub-micromolar value.
With `COc1ccc(/C=C/CSc2nc(C(C)c3c(F)cccc3F)c(C)c(=O)[nH]2)cc1` (configuration not stated), the EC50 stood at 70 nM.
`Cc1c(C(C)c2c(F)cccc2F)nc(SCc2ccc(C#N)cc2)[nH]c1=O` (configuration not stated) yielded an EC50 of 680 nM. This EC50 is about 9.7-fold higher than that of the molecule before.
Same read-out and setting: the figure for `Cc1c(C(C)c2c(Cl)cccc2Cl)nc(SC/C=C/c2ccc([N+](=O)[O-])cc2)[nH]c1=O` (configuration not stated) is greater than 41000 nM.
Regarding `COc1ccc(/C=C/CSc2nc(Cc3c(Cl)cccc3Cl)c(C)c(=O)[nH]2)cc1`, the EC50 is greater than 960 nM.
The molecule `COc1ccc(C#CCSc2nc(Cc3c(Cl)cccc3Cl)c(C)c(=O)[nH]2)cc1` gave an EC50 greater than 56200 nM.

For the origin of these results see ChEMBL document CHEMBL1138362, “Dihydro-alkylthio-benzyl-oxopyrimidines as inhibitors of reverse transcriptase: synthesis and rationalization of the biological data on both wild-type enzyme and relevant clinical mutants” (J Med Chem, 2007).
